Tests used:
Format in all cases: functional
SR = test: Cytotoxicity against human SR cells assessed as cell growth at 100 uM after 48 hrs by sulforhodamine B assay; conditions: read-out: Activity
HCT-116 [1] = test: Cytotoxicity against human HCT116 cells assessed as cell growth at 0.1 uM after 48 hrs by sulforhodamine B assay; conditions: HCT-116, 48 h, read-out: Activity
Outline: (§1)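 Five-dose NCI panel run at 0.01, 0.1, 1, 10 and 100 µM. Cells were in RPMI 1640 with 5% FBS and 2 mM L-glutamine, seeded at 5000–40,000 cells/well and pre-incubated 24 h. Drug was diluted from a DMSO stock into medium with 50 µg/ml gentamicin. Exposure was 48 h at 37 °C, 5% CO2. Cells were fixed with cold TCA and stained with 0.4% SRB, read at 515 nm. Percent growth came from time-zero, control and test absorbances.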

BT-549 = test: Cytotoxicity against human BT549 cells assessed as cell growth at 10 '-5 M after 48 hrs by sulforhodamine B assay; conditions: BT-549, 48 h, read-out: Activity
Outline: (§2)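 Primary NCI-60 single-dose screen at 10 µM. Cells were grown in RPMI 1640 with 5% FBS and 2 mM L-glutamine and plated 24 h before drug addition. Compound was solubilized in DMSO, then exposed for 48 h at 37 °C under 5% CO2. Cells were TCA-fixed and stained with SRB, and absorbance was read at 515 nm. Growth was expressed relative to time-zero and untreated controls.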

NCI-H226 = test: Growth inhibition of human NCI-H226 cells after 48 hrs by sulforhodamine B assay; conditions: NCI-H226, 48 h
Outline: (§3)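 Adherent NCI-60 lines were grown in RPMI 1640 with 5% FBS and 2 mM L-glutamine, plated at 5000–40,000 cells/well and preincubated 24 h. They were then exposed to five concentrations (0.01–100 µM, from a DMSO stock) for 48 h at 37 °C, 5% CO2. Cells were fixed with cold TCA (10% final, 60 min, 4 °C) and stained with 0.4% SRB. Dye was solubilized in 10 mM Tris base and A515 read. GI50 was derived from time-zero, control and treated absorbances.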

SNB-75 [2] = test: Growth inhibition of human SNB75 cells after 48 hrs by sulforhodamine B assay; conditions: SNB-75, 48 h; outline: as §3
UO-31 [3] = test: Growth inhibition of human UO31 cells after 48 hrs by sulforhodamine B assay; conditions: UO-31, 48 h; for CC50: read-out: LC50 (the source's name); outline: as §3
UACC-257 [4] = test: Cytotoxicity against human UACC257 cells assessed as cell growth at 10 '-5 M after 48 hrs by sulforhodamine B assay; conditions: UACC-257, 48 h, read-out: Activity
T47D = test: Cytotoxicity against human T47D cells assessed as cell growth at 10 uM after 48 hrs by sulforhodamine B assay; conditions: read-out: Activity
SF-268 [5] = test: Cytotoxicity against human SF268 cells assessed as cell growth at 1 uM after 48 hrs by sulforhodamine B assay; conditions: SF-268, 48 h, read-out: Activity
SK-MEL-5 = test: Cytotoxicity against human SK-MEL-5 cells assessed as cell growth at 0.01 uM after 48 hrs by sulforhodamine B assay; conditions: SK-MEL-5, 48 h, read-out: Activity
UO-31 [6] = test: Cytotoxicity against human UO31 cells assessed as cell growth at 1 uM after 48 hrs by sulforhodamine B assay; conditions: UO-31, 48 h, read-out: Activity
U-251 = test: Cytotoxicity against human U251 cells assessed as cell growth at 10 uM after 48 hrs by sulforhodamine B assay; conditions: U-251, 48 h, read-out: Activity
SF-268 [7] = test: Growth inhibition of human SF268 cells after 48 hrs by sulforhodamine B assay; conditions: SF-268, 48 h; outline: as §3
UACC-257 [8] = test: Cytotoxicity against human UACC257 cells assessed as cell growth at 1 uM after 48 hrs by sulforhodamine B assay; conditions: UACC-257, 48 h, read-out: Activity
NCI-H23 = test: Cytotoxicity against human NCI-H23 cells assessed as cell growth at 1 uM after 48 hrs by sulforhodamine B assay; conditions: NCI-H23, 48 h, read-out: Activity
OVCAR-8 = test: Cytotoxicity against human OVCAR8 cells assessed as cell growth at 0.1 uM after 48 hrs by sulforhodamine B assay; conditions: OVCAR-8, 48 h, read-out: Activity
SNB-75 [9] = test: Cytotoxicity against human SNB75 cells assessed as cell growth at 10 uM after 48 hrs by sulforhodamine B assay; conditions: SNB-75, 48 h, read-out: Activity
SNB-19 [10] = test: Cytotoxicity against human SNB19 cells assessed as cell growth at 1 uM after 48 hrs by sulforhodamine B assay; conditions: SNB-19, 48 h, read-out: Activity
MDA-MB-231 = test: Cytotoxicity against human MDA-MB-231 cells assessed as cell growth at 0.01 uM after 48 hrs by sulforhodamine B assay; conditions: MDA-MB-231, 48 h, read-out: Activity
MCF7 = test: Cytotoxicity against human MCF7 cells assessed as cell growth at 100 uM after 48 hrs by sulforhodamine B assay; conditions: MCF7, 48 h, read-out: Activity
SNB-19 [11] = test: Cytotoxicity against human SNB19 cells assessed as cell growth at 0.01 uM after 48 hrs by sulforhodamine B assay; conditions: SNB-19, 48 h, read-out: Activity
HCT-116 [12] = test: Cytotoxicity against human HCT116 cells assessed as cell growth at 100 uM after 48 hrs by sulforhodamine B assay; conditions: HCT-116, 48 h, read-out: Activity; outline: as §1
ACHN = test: Cytotoxicity against human ACHN cells assessed as cell growth at 10 '-5 M after 48 hrs by sulforhodamine B assay; conditions: read-out: Activity; outline: as §2
NCI-H460 = test: Cytotoxicity against human NCI-H460 cells assessed as cell growth at 0.1 uM after 48 hrs by sulforhodamine B assay; conditions: NCI-H460, 48 h, read-out: Activity
786-0 = test: Cytotoxicity against human 786-0 cells assessed as cell growth at 1 uM after 48 hrs by sulforhodamine B assay; conditions: 786-0, 48 h, read-out: Activity
Outline: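 NCI-60 five-dose screen. Cells were grown in RPMI 1640 with 5% FBS and 2 mM L-glutamine and preincubated 24 h. Compound (DMSO stock) was tested at 0.01, 0.1, 1, 10 and 100 µM for 48 h at 37 °C. Cells were fixed in situ with cold TCA (final 10%) and stained with 0.4% SRB. A515 was read, and percent growth was calculated against time-zero and control plates.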

NCI/ADR-RES = test: Cytotoxicity against human NCI/ADR-RES cells assessed as cell growth at 10 uM after 48 hrs by sulforhodamine B assay; conditions: read-out: Activity
SF-539 = test: Cytotoxicity against human SF539 cells assessed as cell growth at 0.01 uM after 48 hrs by sulforhodamine B assay; conditions: SF-539, 48 h, read-out: Activity
RPMI-8226 = test: Cytotoxicity against human RPMI8226 cells assessed as cell growth at 0.01 uM after 48 hrs by sulforhodamine B assay; conditions: RPMI-8226, 48 h, read-out: Activity

Row | Compound | growth at 100 µM (SR) [%] | growth at 0.1 µM (HCT-116 [1]) [%] | growth at 10 µM (BT-549) [%] | GI50 (NCI-H226) [µM] | LC50 (NCI-H226) [µM] | TGI (NCI-H226) [µM] | GI50 (SNB-75 [2]) [µM] | LC50 (SNB-75 [2]) [µM] | TGI (UO-31 [3]) [µM] | CC50 (UO-31 [3]) [µM] | growth at 10 µM (UACC-257 [4]) [%] | growth at 10 µM (T47D) [%] | growth at 1 µM (SF-268 [5]) [%] | growth at 0.01 µM (SK-MEL-5) [%] | growth at 1 µM (UO-31 [6]) [%] | growth at 10 µM (U-251) [%] | GI50 (SF-268 [7]) [µM] | LC50 (concentration killing 50% of the starting cells) (SF-268 [7]) [µM] | TGI (SF-268 [7]) [µM] | growth at 1 µM (UACC-257 [8]) [%] | other results
1 | Cc1ccc2nc(Nc3c(C)cccc3C)sc2c1 | 22 | 103 | 37.1 | > 100 | > 100 | > 100 | 1.26 | > 100 | > 100 | > 100 | 56.1 | 60 | 79 | 95 | 73 | 63 | 29.3 | > 100 | > 100 | 83 | TGI (SNB-75 [2]): > 100 µM; growth at 1 µM (NCI-H23): 79%; growth at 0.1 µM (OVCAR-8): 105%; growth at 10 µM (SNB-75 [9]): 36%; growth at 1 µM (SNB-19 [10]): 61%; growth at 0.01 µM (MDA-MB-231): 85%; growth at 100 µM (MCF7): 46%; growth at 0.01 µM (SNB-19 [11]): 94%; growth at 100 µM (HCT-116 [12]): 49%; growth at 10 µM (ACHN): 52.2%; growth at 0.1 µM (NCI-H460): 103%; growth at 1 µM (786-0): 81%; growth at 10 µM (NCI/ADR-RES): 22%; growth at 0.01 µM (SF-539): 99%; growth at 0.01 µM (RPMI-8226): 101%
2 | Clc1cccc(Cl)c1Nc1nc2cccc(Cl)c2s1 | -32 | 99 | -67.8 | 1.18 | 6.95 | 2.86 | 0.791 | > 100 | 1.67 | 4.44 | -33.3 | -90 | 62 | 94 | 26 | -84 | 1.2 | 5.66 | 2.61 | 68 | GI50 (UO-31 [3]): 0.161 µM; growth at 1 µM (NCI-H23): 59%; growth at 0.1 µM (OVCAR-8): 101%; growth at 10 µM (SNB-75 [9]): -32%; growth at 1 µM (SNB-19 [10]): 68%; growth at 0.01 µM (MDA-MB-231): 92%; growth at 100 µM (MCF7): -55%; growth at 0.01 µM (SNB-19 [11]): 91%; growth at 100 µM (HCT-116 [12]): -73%; growth at 10 µM (ACHN): -18.9%; growth at 0.1 µM (NCI-H460): 96%; growth at 1 µM (786-0): 52%; growth at 10 µM (NCI/ADR-RES): -72%; growth at 0.01 µM (SF-539): 97%; growth at 0.01 µM (RPMI-8226): 103%

— ChEMBL document CHEMBL2040734, “Benzothiazoles: search for anticancer agents” (2012)
